FLuc stim CS: firefly luciferase counter-screen for stimulation assays; P08659; ATPlite luciferase biochemical, luminescence, 10 min; 0 = ATP-free wells, 1 = DMSO control; activation factor at 10 µM; 200,000 tested, under 10 active;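 active = luciferase activation factor, scaled between plate controls, of at least 2 with compound at 10 µM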
Target sequence (P08659 whole entry, looked up): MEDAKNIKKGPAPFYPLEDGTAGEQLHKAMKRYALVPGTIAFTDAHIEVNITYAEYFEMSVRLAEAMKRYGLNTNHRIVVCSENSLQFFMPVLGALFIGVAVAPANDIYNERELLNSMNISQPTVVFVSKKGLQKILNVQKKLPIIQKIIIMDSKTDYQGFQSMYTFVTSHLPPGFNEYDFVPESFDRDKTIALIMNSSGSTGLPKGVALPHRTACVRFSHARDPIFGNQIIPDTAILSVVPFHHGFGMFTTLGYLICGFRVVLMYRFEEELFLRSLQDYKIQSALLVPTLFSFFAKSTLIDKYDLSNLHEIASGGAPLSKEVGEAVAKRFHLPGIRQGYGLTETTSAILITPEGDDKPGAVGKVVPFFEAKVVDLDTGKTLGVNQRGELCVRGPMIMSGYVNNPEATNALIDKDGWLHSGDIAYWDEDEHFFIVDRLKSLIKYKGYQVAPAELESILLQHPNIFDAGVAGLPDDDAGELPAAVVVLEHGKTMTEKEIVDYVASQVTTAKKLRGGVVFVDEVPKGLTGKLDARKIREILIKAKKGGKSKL
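test system = cell-free luciferase reagent | medium = PBS as buffer for the ATP substrate | dosing = test compounds dosed from 2 mM stocks in 100% DMSO | incubation = 10 min at ambient temperature | detection = luminescence measurement of luciferase light output | benchmarks = low control with PBS replacing ATP, high control enzyme plus ATP without compound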
APP 5'UTR act: APP 5'UTR luciferase reporter activation; SH-SY5Y APP 5'UTR luciferase reporter, luminescence; zero percent = DMSO vehicle wells; AID 1276; hit rate 1% among 190,000; activation, % at 2 µM;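 active = activation above a set limit, based on mean plus 3 SD of controls, cut at about 140% in these data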
PPC-1+TRAIL kill: PPC-1 cancer cell killing with TRAIL present | cell killing (% activity), % at 4 µM or 5 µM | hit rate 0.41% among 220,000 | PPC-1 cells + TRAIL, ATPLite viability luminescence;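 active = cell killing above 50% in the first pass at 4 µM, then a duplicate retest at 5 µM averaging 50% or more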
C8 TRAIL sens: sensitizes caspase-8 expressing cells to TRAIL. NB7+C8 cells + TRAIL, ATPlite viability luminescence. inhibition (viability loss, TRAIL sensitization), % at 10 µM. hit rate 1% among 360,000;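 active = compounds causing at least 50% loss of cell viability in the single-dose screen, relative to plate controls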
NF-kB expr up: raises NF-kB expression in human neuronal cells. NF-kB reporter expression; stronger effect = higher value. fold change at 12.5 µM. hit rate 1.6% among 190,000. AID 1239; in the data active = fold change above about 3.3
FLuc inhib CS: Photinus pyralis luciferase inhibition counter-screen | ATPLite firefly luciferase biochemical luminescence, 10 min | hit rate 1.5% among 200,000 | P08659 | inhibition, % at 10 µM;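 active = inhibition above about 50% when tested at 10 µM, limit read from the data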
A number is an active result; 0 = inactive; - = not tested or not shown. A selection: hits, their analogues and other compounds. The true share with any hit is near 2.2%.

SMILES	FLuc stim CS	APP 5'UTR act	PPC-1+TRAIL kill	C8 TRAIL sens	NF-kB expr up	FLuc inhib CS
COc1ccc(Cl)c2c1[nH]c1nc(SCc3ccccn3)nnc12	0	157	0	0	4.2	0
O=C(Nc1ncccn1)c1ccc([N+](=O)[O-])o1	0	0	0	0	0	0
CCOc1ccccc1C(=O)Nc1cccc(-c2ccc(N3CCOCC3)nn2)c1	-	-	-	0	-	-
COc1cccc(N/C=C/C(=O)c2ccc(Cl)cc2)c1	0	198	53	53	6.4	83
CCOc1ccc2nc(NC(=O)C3CCCO3)sc2c1 (stereo unspecified)	0	158	-	0	4.7	0
Cc1ccc2c(c1)N=C(c1ccc(Cl)cc1)CO2	0	0	0	0	3.57	0
COc1cccc(N/C=C/C(=O)c2ccc(C)cc2)c1	-	-	-	64	-	-
CN=c1scc(-c2ccc(F)cc2)n1/N=C/c1ccc(O)c(O)c1	0	0	0	74	0	90
CCCCCc1cc(=O)oc2c(C(CCN3CCCC(C)C3)c3cc(OC)c(OC)c(OC)c3)c(OC)cc(OC)c12 (stereo unspecified)	-	-	0	0	-	-
Cc1cc(C)cc(NC(=O)c2ccc(CSc3nnc(C)s3)cc2)c1	0	0	0	0	0	0
O=C(Nc1ccc2c(c1)CCC2)c1cnccn1	0	0	0	0	0	0
O=C(COC(=O)CCc1ccc(S(=O)(=O)N2CCOCC2)cc1)Nc1ccccc1OC(F)F	-	-	-	0	-	-
COc1ccc(-c2nc3ccccc3n2Cc2ccccc2)cc1	0	0	0	0	0	0
Cc1ccc2nc(-c3ccc(NC(=O)CCN4C(=O)c5ccccc5C4=O)cc3)sc2c1	0	0	0	83	7.4	68
O=C(Cc1cc(=O)[nH][nH]1)N/N=C/c1cccc(Cl)c1Cl	0	0	0	0	0	0
CN(C)c1ccc(C(=S)NC2CCCCC2)cc1	0	0	0	0	3.4	0
c1ccc(Nc2scc(-c3ccccc3)[n+]2Cc2ccco2)cc1	0	0	0	0	3.43	0
CSc1ccc(/C=N/NC(=O)c2cc(O)cc(O)c2)cc1	0	0	0	0	0	73.5
COc1cccc(/C=N/NC(=O)c2cc3c(OC)cccc3[nH]2)c1O	0	0	0	53	0	0
CCCCCCCCCCCCCCCC[N+](C)(C)Cc1ccc(F)cc1	-	-	-	54.3	-	-
Cc1ccccc1Oc1nc2ccccn2c(=O)c1/C=C(\C#N)C(=O)Nc1c(C)n(C)n(-c2ccccc2)c1=O	0	0	0	0	4.6	0
COc1ccc(NS(=O)(=O)c2cccc(C(=O)N/N=C/c3c(F)c(F)c(F)c(F)c3F)c2)cc1	-	-	-	66	-	-
O=C(Nc1nnc(/N=C/c2ccco2)s1)c1ccc(F)cc1	0	0	0	49.7	0	0
COC(=O)c1ccc(C)c(NS(=O)(=O)c2ccc(OC)cc2)c1	0	0	0	0	4	0
COc1ccc(C=NNc2nc3ccccc3s2)cc1	-	-	-	0	-	-
SMILES	FLuc stim CS	APP 5'UTR act	PPC-1+TRAIL kill	C8 TRAIL sens	NF-kB expr up	FLuc inhib CS
COC(=O)[C@]12CCCCC=C1N(CCc1ccc(OC)c(OC)c1)C(=O)[C@H](CC(=O)NCC1CCCCC1)C2	-	-	-	0	-	-
CCOC(=O)c1sc(NC(=O)c2ccccc2OC)nc1C	0	152.8	0	60.9	8.02	61.6
CC(C)(C)c1nc2sc3c(c2c(=O)o1)CCCC3	0	0	0	0	0	0
O=C1OC(c2ccccc2)(c2cc(Br)ccc2O)c2ccccc21 (stereo unspecified)	-	-	-	0	-	-
Cc1ccc(NC(=O)c2nc(S(=O)(=O)Cc3ccccc3)ncc2Cl)cc1	-	-	-	65	-	-
CCN(CC)c1ccc2cc(-c3nnc(-c4ccccc4)o3)c(=O)oc2c1	0	0	0	0	0	0
CC(=O)N1CCc2cc(S(=O)(=O)CCC(=O)NCCc3ccccc3)ccc21	-	-	-	0	-	-
COc1ccc(OCC(=O)Nc2nc3c(s2)CCCC3)cc1	-	-	-	0	-	-
CCCCOC(=O)Nc1ccc(N2CCOCC2)cc1	0	0	0	0	0	0
COCCNC(=O)c1ccc2c3n(nc2c1)-c1ccc(C)cc1CO3	-	-	0	0	-	-
Cc1ccc(C)c(NC(=S)c2ccccn2)c1	0	0	0	0	14.7	0
CCc1ccc(-c2cc(C(=O)N/N=C/c3c[nH]c4ccccc34)[nH]n2)cc1	0	208	0	60	0	0
CC(C)(C)NC(=O)C(c1ccncc1)n1c(-c2ccc(C(F)(F)F)cc2)nc2ccccc21 (stereo unspecified)	-	-	-	79	-	-
O=C(COc1cccc2ccccc12)N/N=C/c1ccccc1OCc1ccc(C(=O)O)cc1	0	0	-	0	0	0
O=C(N/N=C/c1ccc(N2CCOCC2)cc1)c1ccc(NS(=O)(=O)c2cccs2)cc1	0	0	0	0	0	0
COc1ccc(C(=O)N/N=C/c2sc3ccccc3c2O)cc1	0	0	0	0	0	0
Cc1cccc(/C(N)=N/OC(=O)C23CC4CC(CC(C4)C2)C3)c1	0	0	0	0	0	62.0
Cc1cccc(C)c1NC(=O)C1CCN(S(C)(=O)=O)CC1	-	-	-	51	-	-
COc1ccccc1/C=N/Nc1nncc2ccccc12	0	0	0	0	0	0
O=C(Nc1nnc(SCC(=O)N2CCCc3ccccc32)s1)c1ccccc1	0	0	75	75	0	92
O=Cc1ccc(-c2nc3ccccc3s2)o1	0	143	0	0	0	0
CC(=O)c1sc(NC(=O)c2ccccc2)nc1-c1ccccc1	0	0	0	0	4.92	0
COc1cc(/C=N/NC(=O)COc2ccc(C)cc2)ccc1OC(=O)c1cccs1	0	0	0	57	0	0
COC(=O)[C@]12CCCCC=C1N(Cc1ccc(Cl)cc1Cl)C(=O)[C@H](CC(=O)N1CCC(c3ccccc3)CC1)C2	-	-	-	0	-	-
COc1ccc(OC2CCN(S(=O)(=O)c3ccc(C(C)=O)cc3)CC2)cc1	-	-	-	0	-	-
SMILES	FLuc stim CS	APP 5'UTR act	PPC-1+TRAIL kill	C8 TRAIL sens	NF-kB expr up	FLuc inhib CS
N#Cc1ccc(OCC(=O)Nc2cccc(S(=O)(=O)NC3=NCCCCC3)c2)cc1	-	-	-	0	-	-
O=C(N/C(=C/c1ccc(Cl)cc1)c1nc2ccccc2[nH]1)c1ccco1	0	0	0	0	0	0
CC1CCC/C(=N/Nc2nc3ccccc3s2)C1 (stereo unspecified)	0	140	0	0	0	72
Cc1ccc(C(=O)O/N=C(\N)c2ccccn2)cc1C	-	-	-	81.4	-	-
Nc1cc(=O)[nH]c(SCC(=O)N2CCCc3ccccc32)n1	0	0	0	0	0	0
CCOC(=O)c1sc(NC(=O)c2ccccc2)cc1C	0	0	0	50	6.7	69
Cc1cc(C(=O)COC(=O)C(C)NC(N)=O)c(C)n1Cc1ccco1 (stereo unspecified)	0	0	0	0	0	67
Cc1nn(S(=O)(=O)c2ccc(F)cc2)c(C)c1S(=O)(=O)N1CCOCC1	-	-	-	0	-	-
O=C(OCc1ccccc1)N(CCCCN(CCCNCc1ccccc1)C(=O)OCc1ccccc1)CCCNCc1ccccc1	-	-	-	96	-	-
Cc1ccc(NC(=S)c2ccc(N(C)C)cc2)cc1	0	150	0	0	3.5	58
COc1ccc(N2CCN(C3CCCN(S(=O)(=O)c4ccc(C)cc4C)C3)CC2)cc1 (stereo unspecified)	-	-	-	0	-	-
CC1CN(C(=S)Nc2ccccc2)C(C)CN1C=O (stereo unspecified)	-	-	-	0	-	-
CSCCC1NC(=O)N(CC(=O)Nc2ccc3c(c2)OCCO3)C1=O (stereo unspecified)	-	-	-	0	-	-
COc1ccc(C(=O)Nc2ccc(Cl)c(Cl)c2)c(OC)n1	0	0	0	0	4.6	0
CC1=C(C#N)C(=O)N(C2CCS(=O)(=O)C2)C(=O)/C1=C\c1ccco1 (stereo unspecified)	-	-	0	-	-	-

Compound activity: PubChem BioAssay, several laboratories
